Experimental data reported in ChEMBL document CHEMBL4406794, “N-(7-Cyano-6-(4-fluoro-3-(2-(3-(trifluoromethyl)phenyl)acetamido)phenoxy)benzo[d]thiazol-2-yl)cyclopropanecarboxamide (TAK-632) Analogues as Novel Necroptosis Inhibitors by Targeting Receptor-Interacting Protein Kinase 3 (RIPK3): Synthesis, Structure-Activity Relationships, and in Vivo Efficacy” (J Med Chem, 2019).
The source made the active and inactive calls. The rule behind the calls is not given here.

What was measured:
[1] = molecular target: T1, Receptor-interacting serine/threonine-protein kinase 1 (Homo sapiens, UniProt Q13546); experiment: Binding affinity to wild-type human partial length RIPK1 (M1 to K305 residues) expressed in bacterial expression system at 5 uM after 1 hr by quantitative PCR based KINOMEscan assay
T1 sequence (Q13546 whole entry): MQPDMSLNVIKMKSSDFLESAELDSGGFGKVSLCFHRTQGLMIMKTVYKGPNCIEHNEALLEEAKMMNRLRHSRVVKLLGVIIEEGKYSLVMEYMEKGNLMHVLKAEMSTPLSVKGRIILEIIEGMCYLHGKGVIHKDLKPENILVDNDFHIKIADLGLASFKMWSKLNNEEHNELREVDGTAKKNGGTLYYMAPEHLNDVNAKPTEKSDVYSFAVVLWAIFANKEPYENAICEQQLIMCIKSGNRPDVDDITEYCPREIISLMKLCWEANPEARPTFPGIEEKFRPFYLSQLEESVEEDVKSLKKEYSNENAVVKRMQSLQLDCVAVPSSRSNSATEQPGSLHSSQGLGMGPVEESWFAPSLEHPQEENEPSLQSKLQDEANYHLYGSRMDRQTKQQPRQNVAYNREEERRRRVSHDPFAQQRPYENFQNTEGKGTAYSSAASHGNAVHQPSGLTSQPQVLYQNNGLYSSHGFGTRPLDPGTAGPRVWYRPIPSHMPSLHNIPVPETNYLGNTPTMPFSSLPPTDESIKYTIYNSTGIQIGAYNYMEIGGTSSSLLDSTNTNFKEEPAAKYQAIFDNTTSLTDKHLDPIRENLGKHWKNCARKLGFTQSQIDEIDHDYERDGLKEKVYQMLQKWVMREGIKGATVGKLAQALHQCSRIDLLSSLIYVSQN

[2] = system: Epidermal growth factor receptor (Homo sapiens), P00533 [L858R]; experiment: Inhibition of wild-type human partial length EGFR L858R mutant (R669 to V1011 residues) expressed in bacterial expression system assessed as enzyme remaining activity at 1000 nM by Kinomescan method relative to control
In short: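 KINOMEscan binding competition. […] Incubation was 1 h at room temperature with shaking, then bead wash and elution with 0.5 μM nonbiotinylated ligand for 30 min. Eluted kinase was quantified by qPCR. Compound was diluted from 40× DMSO stocks to 1000 nM final.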

[3] = molecular target: Fibroblast growth factor receptor 3 (Homo sapiens) (UniProt P22607); experiment: Inhibition of wild-type human partial length FGFR3 (R442 to S771 residues) expressed in bacterial expression assessed as enzyme remaining activity at 1000 nM by Kinomescan method relative to control
[4] = molecular target: Vascular endothelial growth factor receptor 2 (Homo sapiens) (UniProt P35968); experiment: Inhibition of wild-type human partial length VEGFR2 (R787 to P1253 residues) expressed in mammalian expression system assessed as enzyme remaining activity at 1000 nM by Kinomescan method relative to control
[5] = molecular target: Cyclin-dependent kinase 2 (Homo sapiens) (UniProt P24941); experiment: Inhibition of wild-type human full length CDK2 (M1 to L298 residues) expressed in bacterial expression system assessed as enzyme remaining activity at 1000 nM by Kinomescan method relative to control
[6] = molecular target: Inhibitor of nuclear factor kappa-B kinase subunit beta (Homo sapiens) (UniProt O14920); experiment: Inhibition of wild-type human full length IKK-beta (M1 to S756 residues) expressed in mammalian expression system assessed as enzyme remaining activity at 1000 nM by Kinomescan method relative to control
[7] = system: HT-29; experiment: Cytoprotection against TNFalpha/cycloheximide/Z-VAD-fmk-induced necroptosis in human HT-29 cells at 3 uM treated prior to TNFalpha/cycloheximide/Z-VAD-fmk stimulation and measured after 12 hrs by cell-Titer Glo luminescent cell viability assay; type: functional, cell-based
In short: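 HT-29 cells pretreated with compound at 3 μM or DMSO, then given TNF-α 20 ng/mL, cycloheximide 5 μg/mL and z-VAD-fmk 20 μM for 12 h. Viability read by CellTiter-Glo luminescence.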

[8] = system: HT-29; experiment: Effect on TNFalpha/cycloheximide-induced apoptosis in human HT-29 cells at 3 uM treated prior to TNFalpha/cycloheximide stimulation and measured after 20 hrs by cell-Titer Glo luminescent cell viability assay; type: cell-based; settings: ht-29, 20 h
In short: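 HT-29 cells pretreated with compound at 3 μM or DMSO, then given TNF-α 20 ng/mL with either cycloheximide 5 μg/mL (TC) or Smac mimetic 10 nM (TS) for 20 h. Viability read by CellTiter-Glo luminescence.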

[9] = molecular target: T1, Receptor-interacting serine/threonine-protein kinase 1; experiment: Inhibition of RIPK1 phosphorylation in TNFalpha/smac mimetic/Z-VAD-fmk stimulated human HT-29 cells at 1 uM treated prior to TNFalpha/smac mimetic/Z-VAD-fmk stimulation and measured after 2 to 4 hrs by SDS-PAGE based immunoblot assay; type: cell-based; settings: ht-29, 1 µM
[10] = molecular target: Receptor-interacting serine/threonine-protein kinase 3 (Homo sapiens, UniProt Q9Y572); experiment: Inhibition of RIPK3 phosphorylation in human HT-29 cells assessed as reduction in TNFalpha/smac mimetic/Z-VAD-fmk-induced necrosome formation at 1 uM treated prior to TNFalpha/smac mimetic/Z-VAD-fmk stimulation and measured after 4 hrs by immunoprecipitation based assay; type: cell-based
In short: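 HT-29 cells treated with 1 μM compound or DMSO for 4 h, then lysed in M2 buffer. Lysates immunoprecipitated overnight at 4 °C with anti-RIPK1 (1 μg) on protein A/G agarose. Bound proteins boiled off and resolved on 4–20% SDS gels, then immunoblotted.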

[11] = system: Mus musculus; experiment: Protection against TNFalpha/Z-VAD-fmk-induced C57BL/6J mouse model of systemic inflammatory response syndrome assessed as increase in body temperature at 5 to 50 mg/kg, po administered via gavage 2 hrs prior to Z-VAD-fmk addition for 15 mins followed by TNFalpha stimulation for 1 hr and subsequent Z-VAD-fmk addition meaured up to 50 hrs post TNFalpha stimulation by electric thermometer; type: functional, organism-based
In short: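 Female C57BL/6 mice, fasted overnight, n=10 per group. Compound given by oral gavage at 5, 25 or 50 mg/kg 2 h before TNF. z-VAD-fmk 180 µg i.p., then 15 min later mTNF-α 400 µg/kg i.v. in endotoxin-free PBS, then a further 70 µg z-VAD-fmk i.p. 1 h later. Body temperature and survival followed, compared with vehicle by one-way ANOVA.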

[12] = Cmax in Sprague-Dawley rat at 1 mg/kg, iv by LC-tandem mass spectrometry analysis; type: ADME, organism-based; parameters: dose 1 mg/kg, route intravenous; settings: in vivo
In short: (§1)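 Male Sprague-Dawley rats dosed once i.v. at 1 mg/kg or intragastrically at 5 mg/kg. Compound dissolved in 5% DMSO, 10% Tween 80, 75% physiological saline at 0.2 and 1 mg/mL. Blood taken at several time points, plasma spun at 4 °C, stored at -80 °C, assayed by LC/MS/MS. Parameters from individual animals by noncompartmental analysis.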

[13] = AUC (0 to t) in Sprague-Dawley rat at 1 mg/kg, iv by LC-tandem mass spectrometry analysis; type: ADME, organism-based; settings: in vivo; in short: as §1
[14] = Oral bioavailability in Sprague-Dawley rat at 5 mg/kg by LC-tandem mass spectrometry analysis; type: ADME, organism-based; settings: in vivo; in short: as §1

Chain of Receptor-interacting serine/threonine-protein kinase 3 (Q9Y572 whole entry, looked up): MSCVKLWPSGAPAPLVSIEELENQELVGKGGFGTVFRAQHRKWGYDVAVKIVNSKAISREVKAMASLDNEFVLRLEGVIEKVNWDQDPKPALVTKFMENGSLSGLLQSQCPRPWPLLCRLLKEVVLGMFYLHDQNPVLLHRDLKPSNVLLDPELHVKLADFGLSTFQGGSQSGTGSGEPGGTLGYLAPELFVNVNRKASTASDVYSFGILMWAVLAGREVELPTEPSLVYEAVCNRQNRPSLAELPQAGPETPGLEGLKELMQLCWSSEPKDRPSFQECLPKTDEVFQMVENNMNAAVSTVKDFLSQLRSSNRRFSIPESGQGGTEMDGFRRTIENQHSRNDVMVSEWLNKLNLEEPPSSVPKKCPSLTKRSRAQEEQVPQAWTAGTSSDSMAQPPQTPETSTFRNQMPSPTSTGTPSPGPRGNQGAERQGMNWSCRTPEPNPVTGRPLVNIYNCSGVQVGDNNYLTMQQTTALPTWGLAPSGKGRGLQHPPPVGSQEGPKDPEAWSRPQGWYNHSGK
Chain of Inhibitor of nuclear factor kappa-B kinase subunit beta (Homo sapiens) (O14920 whole entry, the tested form may be a part): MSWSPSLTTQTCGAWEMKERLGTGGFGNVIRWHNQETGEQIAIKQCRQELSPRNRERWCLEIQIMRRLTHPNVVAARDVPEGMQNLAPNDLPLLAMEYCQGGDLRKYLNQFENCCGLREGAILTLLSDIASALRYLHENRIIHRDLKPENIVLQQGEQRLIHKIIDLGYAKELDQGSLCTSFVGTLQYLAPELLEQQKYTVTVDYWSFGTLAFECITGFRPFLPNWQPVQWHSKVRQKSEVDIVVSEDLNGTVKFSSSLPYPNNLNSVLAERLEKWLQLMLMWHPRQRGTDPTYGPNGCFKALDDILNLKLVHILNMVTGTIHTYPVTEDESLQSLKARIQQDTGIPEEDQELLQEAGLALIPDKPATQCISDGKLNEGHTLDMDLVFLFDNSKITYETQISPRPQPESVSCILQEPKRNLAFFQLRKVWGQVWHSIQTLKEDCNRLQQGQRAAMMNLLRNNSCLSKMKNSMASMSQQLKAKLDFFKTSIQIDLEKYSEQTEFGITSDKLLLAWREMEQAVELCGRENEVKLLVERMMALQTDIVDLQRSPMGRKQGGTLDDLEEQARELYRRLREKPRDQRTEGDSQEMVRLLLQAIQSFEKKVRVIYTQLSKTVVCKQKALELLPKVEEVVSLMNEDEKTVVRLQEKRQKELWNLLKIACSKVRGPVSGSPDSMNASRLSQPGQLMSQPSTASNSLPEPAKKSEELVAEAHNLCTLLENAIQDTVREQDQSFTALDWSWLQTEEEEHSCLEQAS
Chain of Vascular endothelial growth factor receptor 2 (Homo sapiens) (P35968 whole entry, the tested form may be a part): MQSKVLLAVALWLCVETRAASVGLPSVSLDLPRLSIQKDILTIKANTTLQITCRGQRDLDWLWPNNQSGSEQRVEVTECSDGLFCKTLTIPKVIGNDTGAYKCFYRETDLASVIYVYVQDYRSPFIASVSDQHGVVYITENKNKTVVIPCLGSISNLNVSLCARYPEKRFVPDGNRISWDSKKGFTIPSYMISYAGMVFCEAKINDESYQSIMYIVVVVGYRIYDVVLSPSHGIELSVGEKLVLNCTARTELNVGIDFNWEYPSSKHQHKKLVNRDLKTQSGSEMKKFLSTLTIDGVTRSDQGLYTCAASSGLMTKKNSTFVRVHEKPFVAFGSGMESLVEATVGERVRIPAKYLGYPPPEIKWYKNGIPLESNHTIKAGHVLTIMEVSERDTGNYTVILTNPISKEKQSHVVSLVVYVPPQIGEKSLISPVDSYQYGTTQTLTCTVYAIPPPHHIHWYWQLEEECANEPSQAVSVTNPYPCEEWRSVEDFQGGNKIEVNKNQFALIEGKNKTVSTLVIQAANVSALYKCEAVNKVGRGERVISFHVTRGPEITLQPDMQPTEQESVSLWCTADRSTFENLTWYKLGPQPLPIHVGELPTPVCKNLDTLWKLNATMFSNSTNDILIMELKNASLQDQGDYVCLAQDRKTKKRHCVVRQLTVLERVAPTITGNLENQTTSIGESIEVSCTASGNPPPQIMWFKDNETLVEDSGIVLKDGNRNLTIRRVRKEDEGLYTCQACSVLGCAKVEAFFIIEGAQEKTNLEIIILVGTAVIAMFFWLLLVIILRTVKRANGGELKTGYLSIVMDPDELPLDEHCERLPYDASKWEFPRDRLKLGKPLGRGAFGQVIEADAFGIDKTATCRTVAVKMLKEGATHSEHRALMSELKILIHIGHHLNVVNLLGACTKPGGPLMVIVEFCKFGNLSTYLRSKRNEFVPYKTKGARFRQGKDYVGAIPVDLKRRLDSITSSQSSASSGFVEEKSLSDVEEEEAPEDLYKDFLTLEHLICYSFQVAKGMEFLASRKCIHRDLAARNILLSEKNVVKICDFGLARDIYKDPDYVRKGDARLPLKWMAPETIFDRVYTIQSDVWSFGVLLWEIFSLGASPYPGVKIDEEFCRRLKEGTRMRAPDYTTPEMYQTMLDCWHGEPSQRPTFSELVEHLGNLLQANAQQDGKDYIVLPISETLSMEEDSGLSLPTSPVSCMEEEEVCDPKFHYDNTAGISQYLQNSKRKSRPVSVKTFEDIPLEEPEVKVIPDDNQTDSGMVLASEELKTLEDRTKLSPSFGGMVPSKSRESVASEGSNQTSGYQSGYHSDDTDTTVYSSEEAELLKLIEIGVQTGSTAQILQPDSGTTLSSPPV
Chain of Fibroblast growth factor receptor 3 (Homo sapiens) (P22607 23-806 limits assumed): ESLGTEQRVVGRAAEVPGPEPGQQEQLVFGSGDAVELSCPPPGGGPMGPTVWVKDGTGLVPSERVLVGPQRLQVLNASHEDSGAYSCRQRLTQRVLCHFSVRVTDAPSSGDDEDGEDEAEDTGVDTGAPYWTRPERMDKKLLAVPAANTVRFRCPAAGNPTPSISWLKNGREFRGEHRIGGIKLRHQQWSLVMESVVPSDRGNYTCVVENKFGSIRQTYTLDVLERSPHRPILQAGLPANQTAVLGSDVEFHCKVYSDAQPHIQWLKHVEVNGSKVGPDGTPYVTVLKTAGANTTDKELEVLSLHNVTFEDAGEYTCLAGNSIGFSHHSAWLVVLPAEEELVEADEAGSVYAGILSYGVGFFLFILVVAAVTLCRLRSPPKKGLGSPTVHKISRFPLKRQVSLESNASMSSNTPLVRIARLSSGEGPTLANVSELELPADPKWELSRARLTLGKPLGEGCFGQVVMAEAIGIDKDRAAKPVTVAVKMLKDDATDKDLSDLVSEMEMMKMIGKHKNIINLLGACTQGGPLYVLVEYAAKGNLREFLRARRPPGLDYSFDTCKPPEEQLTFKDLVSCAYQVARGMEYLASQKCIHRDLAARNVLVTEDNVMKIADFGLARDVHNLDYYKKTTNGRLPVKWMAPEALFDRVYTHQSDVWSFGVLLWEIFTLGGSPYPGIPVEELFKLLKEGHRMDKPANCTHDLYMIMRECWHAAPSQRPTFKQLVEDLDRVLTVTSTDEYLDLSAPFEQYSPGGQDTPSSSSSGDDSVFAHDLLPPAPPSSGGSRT

O=C(Nc1cccc(Br)c1)Nc1cc(Oc2ccc3nc(NC(=O)C4CC4)sc3c2)ccc1F
Activity [1]: Not Active | Activity [2]: 61% | Activity [3]: 62% | Activity [4]: 2.8% | Activity [5]: 93% | Activity [6]: 97% | Activity [7]: Active | Activity [8]: Non-Toxic | inhibition (INH) [9]: Not Active | inhibition [10]: Active | Activity [11]: Active | Cmax [12]: 4600 ng/mL | AUC(0-t) [13]: 5560 ng·h/mL | bioavailability [14]: 25.2%
